# Source: ChEMBL document CHEMBL1140079, “Discovery of orally bioavailable cathepsin S inhibitors for the reversal of neuropathic pain” (J Med Chem, 2008)
# Assays:
# Cathepsin K [1] = target: T1, Cathepsin K (Homo sapiens, UniProt P43235); assay: Inhibition of human recombinant cathepsin K by fluorescence assay
# T1 sequence (P43235 whole entry): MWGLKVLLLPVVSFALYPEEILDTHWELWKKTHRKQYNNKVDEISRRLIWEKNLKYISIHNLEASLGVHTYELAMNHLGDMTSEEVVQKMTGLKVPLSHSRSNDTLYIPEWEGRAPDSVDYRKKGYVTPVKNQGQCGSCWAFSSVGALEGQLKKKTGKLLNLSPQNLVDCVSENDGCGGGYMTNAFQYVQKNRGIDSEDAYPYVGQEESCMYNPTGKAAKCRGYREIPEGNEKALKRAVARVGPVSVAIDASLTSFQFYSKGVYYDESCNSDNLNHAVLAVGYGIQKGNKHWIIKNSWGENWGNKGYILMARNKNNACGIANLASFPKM
# Method in brief: (§1)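 Recombinant human enzymes in a fluorescence assay; substrate Z-Phe-Arg-MCA for cathepsins K and L, Z-Leu-Leu-Arg-MCA for cathepsin S. Means of two experiments, each run in duplicate; individual points within a 2-fold range of each other.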
# Cathepsin S [2] = target: Cathepsin S (Homo sapiens, UniProt P25774); assay: Inhibition of human recombinant cathepsin S by fluorescence assay; method in brief: as §1
# Procathepsin L [3] = target: Procathepsin L (Homo sapiens, UniProt P07711); assay: Inhibition of human recombinant cathepsin L by fluorescence assay; method in brief: as §1
# [4] = Inhibition of rat cathepsin S cysteine 137 mutant by fluorescence assay
# Method in brief: (§2)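 Recombinant rat cathepsins K, L, S (137Gly and 137Cys forms) and mouse cathepsin S in a fluorescence assay. Substrates: Z-Phe-Arg-MCA for K and L, Z-Leu-Leu-Arg-MCA for S. IC50 reported as means ± SD of three experiments.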
# Rattus norvegicus [5] = organism: Rattus norvegicus; assay: Selectivity for rat cathepsin S glycine 137 mutant over rat cathepsin B
# Method in brief: (§3)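 Recombinant rat cathepsins in a fluorescence assay with MCA substrates: Z-Leu-Leu-Arg-MCA for cathepsin S (137Gly form), Z-Phe-Arg-MCA for K and L, and Z-Arg-Arg-MCA for B. IC50 values were taken as means ± SD of three experiments, and selectivity was compared from the IC50 values against the S enzyme and each other cathepsin.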
# [6] = Bioavailability in Sprague-Dawley rat at 1 mg/kg, iv and 3 mg/kg, po by LC/MS analysis; format: ADME, organism-based; conditions: in vivo
# Method in brief: (§4)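 Male Sprague-Dawley rats dosed orally at 3 mg/kg as a suspension and intravenously at 1 mg/kg as a bolus. Plasma levels quantified by LC/MS. Oral AUC and Cmax dose-normalized to 1 mg/kg. Means ± SD of three individual experiments.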
# [7] = Inhibition of rat cathepsin S glycine 137 mutant by fluorescence assay; method in brief: as §2
# [8] = Terminal elimination half life in Sprague-Dawley rat at 1 mg/kg, iv by LC/MS analysis; format: ADME, organism-based; set-up: dose 1 mg/kg, route intravenous; conditions: in vivo; method in brief: as §4
# [9] = Cmax in Sprague-Dawley rat at 3 mg/kg, po by LC/MS analysis; format: ADME, organism-based; set-up: dose 3 mg/kg, route oral; conditions: in vivo; method in brief: as §4
# [10] = Plasma clearance in Sprague-Dawley rat at 1 mg/kg, iv and 3 mg/kg, po by LC/MS analysis; format: ADME, organism-based; method in brief: as §4
# Cathepsin S [11] = target: Cathepsin S (Mus musculus, UniProt O70370); assay: Inhibition of mouse cathepsin S by fluorescence assay; method in brief: as §2
# Procathepsin L [12] = target: T2, Procathepsin L (Rattus norvegicus, UniProt P07154); assay: Inhibition of rat cathepsin L by fluorescence assay; method in brief: as §2
# T2 sequence (P07154 whole entry): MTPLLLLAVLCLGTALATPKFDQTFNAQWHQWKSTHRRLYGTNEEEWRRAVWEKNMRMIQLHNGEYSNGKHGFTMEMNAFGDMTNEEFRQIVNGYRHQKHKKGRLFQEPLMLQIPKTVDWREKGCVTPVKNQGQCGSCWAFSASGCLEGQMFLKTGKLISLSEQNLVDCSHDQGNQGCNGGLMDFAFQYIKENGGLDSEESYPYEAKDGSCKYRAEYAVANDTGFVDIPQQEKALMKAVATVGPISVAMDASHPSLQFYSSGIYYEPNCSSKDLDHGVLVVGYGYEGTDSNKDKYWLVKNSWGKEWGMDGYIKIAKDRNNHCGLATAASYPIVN
# Cathepsin K [13] = target: T3, Cathepsin K (Rattus norvegicus, UniProt O35186); assay: Inhibition of rat cathepsin K by fluorescence assay; method in brief: as §2
# T3 sequence (O35186 whole entry): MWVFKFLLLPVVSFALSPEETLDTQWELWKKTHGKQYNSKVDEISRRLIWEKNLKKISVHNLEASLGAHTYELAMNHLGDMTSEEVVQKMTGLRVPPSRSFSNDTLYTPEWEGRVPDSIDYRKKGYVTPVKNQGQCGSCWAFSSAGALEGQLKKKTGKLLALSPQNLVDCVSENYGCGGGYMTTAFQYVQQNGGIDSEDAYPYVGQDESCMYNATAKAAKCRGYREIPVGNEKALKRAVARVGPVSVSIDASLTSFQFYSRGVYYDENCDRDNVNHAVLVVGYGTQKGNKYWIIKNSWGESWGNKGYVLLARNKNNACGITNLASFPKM
# Rattus norvegicus [14] = organism: Rattus norvegicus; assay: Selectivity for rat cathepsin S glycine 137 mutant over rat cathepsin L; method in brief: as §3
# Rattus norvegicus [15] = organism: Rattus norvegicus; assay: Selectivity for rat cathepsin S glycine 137 mutant over rat cathepsin K; method in brief: as §3
# [16] = Volume of distribution in Sprague-Dawley rat at 1 mg/kg, iv and 3 mg/kg, po by LC/MS analysis; format: ADME, organism-based; conditions: in vivo; method in brief: as §4
# Procathepsin L (Homo sapiens, UniProt P07711), sequence (P07711 whole entry): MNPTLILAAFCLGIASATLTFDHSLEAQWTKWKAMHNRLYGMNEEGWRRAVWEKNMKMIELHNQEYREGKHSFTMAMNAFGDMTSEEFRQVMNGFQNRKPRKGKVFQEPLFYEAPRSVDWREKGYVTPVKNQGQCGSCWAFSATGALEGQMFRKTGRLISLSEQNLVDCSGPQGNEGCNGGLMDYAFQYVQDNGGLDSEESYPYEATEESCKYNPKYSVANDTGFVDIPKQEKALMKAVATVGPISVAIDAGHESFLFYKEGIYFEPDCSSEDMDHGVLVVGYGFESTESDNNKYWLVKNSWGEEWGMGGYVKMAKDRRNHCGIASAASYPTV
# Cathepsin S (Homo sapiens, UniProt P25774), sequence (P25774 whole entry): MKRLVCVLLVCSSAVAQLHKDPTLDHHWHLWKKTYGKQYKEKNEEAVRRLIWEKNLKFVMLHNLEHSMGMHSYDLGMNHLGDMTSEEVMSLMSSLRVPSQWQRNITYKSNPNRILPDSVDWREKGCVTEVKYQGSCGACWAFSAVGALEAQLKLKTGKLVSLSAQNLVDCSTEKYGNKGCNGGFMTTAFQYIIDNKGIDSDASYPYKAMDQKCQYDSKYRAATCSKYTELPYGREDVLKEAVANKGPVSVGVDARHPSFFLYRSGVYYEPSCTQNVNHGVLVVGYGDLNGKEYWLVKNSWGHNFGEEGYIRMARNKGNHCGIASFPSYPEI
# Cathepsin S (Mus musculus, UniProt O70370), sequence (O70370 whole entry): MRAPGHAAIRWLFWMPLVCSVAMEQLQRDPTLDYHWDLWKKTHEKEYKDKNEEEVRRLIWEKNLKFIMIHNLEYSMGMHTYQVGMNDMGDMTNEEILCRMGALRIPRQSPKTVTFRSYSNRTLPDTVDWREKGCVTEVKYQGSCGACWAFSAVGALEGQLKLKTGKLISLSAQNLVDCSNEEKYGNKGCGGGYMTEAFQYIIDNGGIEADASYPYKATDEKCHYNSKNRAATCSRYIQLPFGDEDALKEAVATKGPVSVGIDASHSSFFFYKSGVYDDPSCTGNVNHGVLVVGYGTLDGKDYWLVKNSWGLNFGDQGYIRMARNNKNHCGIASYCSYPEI
IC50 (Cathepsin K [1]) [nM],IC50 (Cathepsin S [2]) [nM],IC50 (Procathepsin L [3]) [nM],IC50 [4] [µM],Activity (Rattus norvegicus [5]),bioavailability [6] [%],IC50 [7] [nM],half-life [8] [min],Cmax [9] [nM],clearance [10] [mL/min/kg],IC50 (Cathepsin S [11]) [nM],IC50 (Procathepsin L [12]) [µM],IC50 (Cathepsin K [13]) [µM],Activity (Rattus norvegicus [14]),Activity (Rattus norvegicus [15]),Vd [16] [L/kg],Compound
> 1000,17,> 1000,–,–,–,–,–,–,–,–,–,–,–,–,–,CC(=O)N1CCN(c2ccc(OCc3cc4cnc(C#N)nc4n3CCc3ccc(Cl)cc3)cc2)CC1
290,11,> 1000,–,–,–,–,–,–,–,–,–,–,–,–,–,CC(=O)N1CCCN(c2ccc(OCc3cc4cnc(C#N)nc4n3CCC3CCCCC3)cc2)CC1
79,5,2300,–,–,–,–,–,–,–,–,–,–,–,–,–,CC(=O)N1CCN(c2ccc(OCc3cc4cnc(C#N)nc4n3CCC3CCCC3)cc2)CC1
1650,–,5200,> 10,> 100,53,10,66,61,65,10,> 10,> 10,> 100,> 100,5.6,CC(=O)N1CCN(c2ccc(OCc3cc4cnc(C#N)nc4n3CCC3CCCCC3)cc2)CC1
